Experiments:
Leishmania amazonensis [1] = assay: Ratio of potassium antimonyl tartrate IC50 to compound IC50 for antimony-sensitive Leishmania amazonensis MHOM/BR/1989/BA199 promastigote infected in Swiss mouse peritoneal macrophages; assay type: functional
Leishmania infantum [2] = assay: Ratio of potassium antimonyl tartrate IC50 to compound IC50 for antimony-sensitive Leishmania infantum MCAN/BR/2002/BH400 promastigote infected in Swiss mouse peritoneal macrophages; assay type: functional
[3] = Selectivity index, ratio of CC50 for Swiss mouse peritoneal macrophages to IC50 for antimony-resistant Leishmania amazonensis MHOM/BR/1989/BA199 promastigote; assay type: functional
How it was run: (§1)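 SI = CC50/IC50. CC50 comes from Swiss mouse peritoneal macrophages, harvested by lavage with cold RPMI-1640 lacking FBS. Cells seeded at 4.0 × 10⁶/mL, allowed to adhere 1 h, then washed free of non-adherent cells. Viability read by MTT (5 mg/mL stock, 4 h).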

[4] = Selectivity index, ratio of CC50 for Swiss mouse peritoneal macrophages to IC50 for antimony-sensitive Leishmania amazonensis MHOM/BR/1989/BA199 promastigote; assay type: functional
How it was run: (§2)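 SI = CC50 / IC50. CC50 is from Swiss mouse peritoneal macrophages, read by MTT after lavage and 1 h adherence. […] Promastigotes grown in α-MEM with 10% heat-inactivated FBS, hemin and biopterin, pH 7.0, 25 °C. DMSO ≤0.2% final. Triplicate.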

[5] = Selectivity index, ratio of CC50 for Swiss mouse peritoneal macrophages to IC50 for antimony-resistant Leishmania infantum MCAN/BR/2002/BH400 promastigote; assay type: functional; how it was run: as §1
[6] = Selectivity index, ratio of CC50 for Swiss mouse peritoneal macrophages to IC50 for antimony-sensitive Leishmania infantum MCAN/BR/2002/BH400 promastigote; assay type: functional; how it was run: as §2
[7] = Cytotoxicity against Swiss mouse peritoneal macrophages after 24 hrs by MTT assay; assay type: cell-based, Peritoneal macrophage cell
How it was run: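 Macrophages from peritoneal lavage of Swiss mice with cold FBS-free RPMI-1640. Cells seeded at 4.0 × 10⁶/mL, adhered 1 h, non-adherent cells washed off. Compounds were DMSO stocks diluted in medium over a concentration range, final DMSO ≤0.2%. Viability read by MTT (5 mg/mL solution, 4 h further incubation). CC50 taken as the 50% cytotoxic concentration.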

Leishmania amazonensis [8] = assay: Antileishmanial activity against antimony-resistant Leishmania amazonensis MHOM/BR/1989/BA199 promastigote infected in Swiss mouse peritoneal macrophages after 72 hrs; assay type: functional, organism-based; settings: MHOM/BR/1989/BA199, 72 h
How it was run: (§3)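 Promastigotes of Sb(III)-sensitive and -resistant lines (resistant to Sb(III) up to 2700), maintained at 25 °C, pH 7.0, in α-MEM with 10% heat-inactivated FBS, kanamycin, ampicillin, L-glutamine, hemin and biopterin. Drugs dissolved in DMSO, diluted in α-MEM across a concentration range, final DMSO ≤0.2%.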

Leishmania amazonensis [9] = assay: Antileishmanial activity against antimony-sensitive Leishmania amazonensis MHOM/BR/1989/BA199 promastigote infected in Swiss mouse peritoneal macrophages after 72 hrs; assay type: functional, organism-based; settings: MHOM/BR/1989/BA199, 72 h; how it was run: as §3
Leishmania infantum [10] = assay: Antileishmanial activity against antimony-resistant Leishmania infantum MCAN/BR/2002/BH400 promastigote infected in Swiss mouse peritoneal macrophages after 72 hrs; assay type: functional, organism-based; settings: MCAN/BR/2002/BH400, 72 h; how it was run: as §3
Leishmania infantum [11] = assay: Antileishmanial activity against antimony-sensitive Leishmania infantum MCAN/BR/2002/BH400 promastigote infected in Swiss mouse peritoneal macrophages after 72 hrs; assay type: functional, organism-based; settings: MCAN/BR/2002/BH400, 72 h; how it was run: as §3

SMILES | Ratio IC50 (Leishmania amazonensis [1]) | Ratio IC50 (Leishmania infantum [2]) | Ratio CC50/IC50 [3] | Ratio CC50/IC50 [4] | Ratio CC50/IC50 [5] | Ratio CC50/IC50 [6] | CC50 at 24 h [7] [µM] | IC50 (Leishmania amazonensis [8]) [µM] | IC50 (Leishmania amazonensis [9]) [µM] | IC50 (Leishmania infantum [10]) [µM] | IC50 (Leishmania infantum [11]) [µM]
O=C1C=C(n2cc(-c3ccccc3)nn2)C(=O)c2ccccc21 | 2.2 | 2 | 1.28 | 0.61 | 0.59 | 0.47 | 10.2 | 7.94 | 16.7 | 17.2 | 21.6
COc1ccc(-c2cn(C3=CC(=O)c4ccccc4C3=O)nn2)cc1 | 2.2 | 2 | 0.68 | 0.49 | 0.9 | 1.06 | 16.8 | 24.5 | 34.3 | 18.6 | 15.8
O=C1C=C(n2cc(-c3ccc(Br)cc3)nn2)C(=O)c2ccccc21 | 2.2 | 2 | 0.43 | 0.37 | 1.52 | 1.24 | 21.4 | 50.1 | 57.8 | 14.1 | 17.2
Cc1ccc(-c2cn(C3=CC(=O)c4ccccc4C3=O)nn2)cc1 | 2.2 | 2 | 1.1 | 0.71 | 1.12 | 1.72 | 15.2 | 13.8 | 21.2 | 13.6 | 8.8
O=C1C=C(n2cc(CO)nn2)C(=O)c2ccccc21 | 2.2 | 2 | 0.45 | 0.4 | 1.64 | 0.24 | 9.51 | 21.3 | 23.9 | 5.8 | 39.1
CC1(C)OC2=C(C(=O)C(=O)c3ccccc32)C1n1cc(-c2ccc(F)cc2)nn1 (stereo not given) | 23 | 15.5 | 0.8 | 0.75 | 0.72 | 0.81 | 3.52 | 4.39 | 4.7 | 4.9 | 4.32
CC1(C)OC2=C(C(=O)C(=O)c3ccccc32)C1n1cc(-c2ccc([N+](=O)[O-])cc2)nn1 (stereo not given) | 23 | 15.5 | 1.35 | 0.98 | 1.02 | 1.03 | 3.35 | 2.95 | 3.41 | 3.28 | 3.25
COc1ccc(-c2cn(C3C4=C(OC3(C)C)c3ccccc3C(=O)C4=O)nn2)cc1 (stereo not given) | 23 | 15.5 | 1.75 | 1.13 | 0.81 | 0.78 | 4.36 | 2.49 | 3.87 | 5.39 | 5.57
Cc1ccc(-c2cn(C3C4=C(OC3(C)C)c3ccccc3C(=O)C4=O)nn2)cc1 (stereo not given) | 23 | 15.5 | 0.95 | 0.87 | 1.07 | 0.98 | 3.31 | 3.49 | 3.8 | 3.1 | 3.38
O=C1C=C(n2cc(CN3C(=O)c4ccccc4C3=O)nn2)C(=O)c2ccccc21 | 2.2 | 2 | 0.13 | 0.11 | 0.64 | 0.13 | 5.39 | 40.2 | 50.6 | 8.47 | 42.1
